Source: ChEMBL document CHEMBL1126842, “Inhibition of herpes simplex virus type 1 ribonucleotide reductase by substituted tetrapeptide derivatives” (J Med Chem, 1993)
Where a SMILES comes first, the peptide text is derived from it. [ ]: non-standard residue; d: D form. The star is where a group is joined. ξ: configuration not given here. Asp(3,3-Me2) = CC(C)(C(=O)O)[C@H](N)C(=O)O; Cyclohexanecarbonyl = O=C(C1CCCCC1)*; Butanoyl(2-Et) = CCC(CC)C(=O)*; Thr(3ξ) = CC(O)[C@H](N)C(=O)O; Tle = CC(C)(C)[C@H](N)C(=O)O; Leu(ol) = CC(C)C[C@H](N)CO; Isovaleryl = CC(C)CC(=O)*; Isobutyryl = CC(C)C(=O)*; Piperidide = C1CCN(*)CC1; Pyrrolidide = C1CCN(*)C1; X1 = CC(C)C(C(=O)*)C(C)C; Bn = c1ccc(C*)cc1

Tested on: not listed separately
Experiment: Inhibition of Herpes simplex virus type 1 ribonucleotide reductase
Type: functional, Human alphaherpesvirus 1
Method in brief: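 IC50 taken as the mean of at least three separate determinations, with standard deviation from the mean reported; one entry came from a single determination.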

Compound	IC50 [µM]
CCC(CC)C(=O)N[C@H](C(=O)N[C@@H](CC(=O)N1CCCC1)C(=O)N[C@@H](CC(=O)O)C(=O)NCCC(C)(C)C)C(C)(C)C	19
CCC(CC)C(=O)N[C@H](C(=O)N[C@@H](CC(=O)N1CCCC1)C(=O)N[C@@H](CC(=O)O)C(=O)NC(CO)CO)C(C)(C)C	> 1000
CCC(CC)C(=O)N[C@H](C(=O)N[C@@H](CCC1CCCC1)C(=O)N[C@@H](CC(=O)O)C(=O)N[C@@H](CC(C)C)C(=O)O)C(C)(C)C	64
CC(C)C[C@H](NC(=O)[C@H](CC(=O)O)NC(=O)[C@H](CC(N)=O)NC(=O)[C@@H](NC(=O)[C@@H](NC(=O)[C@H](C)NC(=O)CNC(=O)[C@H](C)NC(=O)[C@@H](N)Cc1ccc(O)cc1)C(C)C)C(C)C)C(=O)O	38
CC[C@H](C)[C@H](NC(C)=O)C(=O)N[C@@H](CC(=O)N1CCCC1)C(=O)N[C@@H](CC(=O)O)C(=O)N[C@@H](CC(C)C)C(=O)O (Ac-ID(Pyrrolidide)DL-OH)	> 1000
CC[C@H](C)[C@H](NC(=O)[C@@H](N)C(C)C)C(=O)N[C@@H](CC(=O)N1CCCC1)C(=O)N[C@@H](CC(=O)O)C(=O)N[C@@H](CC(C)C)C(=O)O (H-VID(Pyrrolidide)DL-OH)	13
CC(C)C[C@H](NC(=O)[C@H](CC(=O)O)NC(=O)[C@H](CC(N)=O)NC(=O)[C@@H](N)C(C)C)C(=O)O (H-VNDL-OH)	> 2000
CCC(CC)C(=O)NCC(=O)N[C@@H](CC(=O)N1CCCC1)C(=O)N[C@@H](CC(=O)O)C(=O)N[C@@H](CC(C)C)C(=O)O ({Butanoyl(2-Et)}-GD(Pyrrolidide)DL-OH)	77
CCC(CC)C(=O)N[C@@H](CCCCN)C(=O)N[C@@H](CC(=O)N1CCCC1)C(=O)N[C@@H](CC(=O)O)C(=O)N[C@@H](CC(C)C)C(=O)O ({Butanoyl(2-Et)}-KD(Pyrrolidide)DL-OH)	14
CCC(CC)C(=O)N[C@H](C(=O)N[C@@H](CC(=O)N1CCCC1)C(=O)N[C@@H](C)C(=O)N[C@@H](CC(C)C)C(=O)O)C(C)(C)C ({Butanoyl(2-Et)}-[Tle]D(Pyrrolidide)AL-OH)	> 1000
CCC(CC)C(=O)N[C@H](C(=O)N[C@@H](CC(=O)N1CCCC1)C(=O)N[C@@H](CC(=O)O)C(=O)N[C@@H](C)C(=O)O)C(C)(C)C ({Butanoyl(2-Et)}-[Tle]D(Pyrrolidide)DA-OH)	> 1000
CCC(CC)C(=O)N[C@H](C(=O)N[C@@H](CC(=O)N1CCCC1)C(=O)N[C@@H](CCC(=O)O)C(=O)N[C@@H](CC(C)C)C(=O)O)C(C)(C)C ({Butanoyl(2-Et)}-[Tle]D(Pyrrolidide)EL-OH)	> 1000
CCC(CC)C(=O)N[C@H](C(=O)N[C@@H](CCC(=O)N1CCCC1)C(=O)N[C@@H](CC(=O)O)C(=O)N[C@@H](CC(C)C)C(=O)O)C(C)(C)C ({Butanoyl(2-Et)}-[Tle]E(Pyrrolidide)DL-OH)	> 1000
CCC(CC)C(=O)N[C@H](C(=O)N[C@@H](CC(N)=O)C(=O)N[C@@H](CC(=O)O)C(=O)N[C@@H](CC(C)C)C(=O)O)C(C)(C)C ({Butanoyl(2-Et)}-[Tle]NDL-OH)	100
H-AGAVVNDL-OH	280
H-AVVNDL-OH	190
H-GAVVNDL-OH	220
H-YAGAVVND-OH	> 2000

Stronger by IC50, values ahead:

IC50 [µM]	Compound
11	CCC(CC)C(=O)N[C@@H](C)C(=O)N[C@@H](CC(=O)N1CCCC1)C(=O)N[C@@H](CC(=O)O)C(=O)N[C@@H](CC(C)C)C(=O)O ({Butanoyl(2-Et)}-AD(Pyrrolidide)DL-OH)
10	CC[C@H](C)[C@H](NC(=O)C(C)C)C(=O)N[C@@H](CC(=O)N1CCCC1)C(=O)N[C@@H](CC(=O)O)C(=O)N[C@@H](CC(C)C)C(=O)O (Isobutyryl-ID(Pyrrolidide)DL-OH)
8.1	CCC(CC)C(=O)N[C@H](C(=O)N[C@@H](CC(=O)N1CCCC1)C(=O)N[C@@H](CC(=O)O)C(=O)N[C@H](CO)CC1CCCCC1)C(C)(C)C
6.9	CCNC(=O)C[C@H](NC(=O)[C@@H](NC(=O)C(CC)CC)C(C)(C)C)C(=O)N[C@@H](CC(=O)O)C(=O)N[C@@H](CC(C)C)C(=O)O ({Butanoyl(2-Et)}-[Tle]D(NHEt)DL-OH)
6.1	CCC(CC)C(=O)N[C@@H](CC(=O)O)C(=O)N[C@@H](CC(=O)N1CCCC1)C(=O)N[C@@H](CC(=O)O)C(=O)N[C@@H](CC(C)C)C(=O)O ({Butanoyl(2-Et)}-DD(Pyrrolidide)DL-OH)
5.6	CCC(CC)C(=O)N[C@H](C(=O)N[C@@H](CC(=O)N1CCCC1)C(=O)N[C@@H](CC(=O)O)C(=O)N[C@H](CO)CC(C)C)C(C)(C)C ({Butanoyl(2-Et)}-[Tle]D(Pyrrolidide)D[Leu(ol)])
4.7	CCOC(=O)C[C@H](NC(=O)[C@@H](NC(=O)C(CC)CC)C(C)(C)C)C(=O)N[C@@H](CC(=O)O)C(=O)N[C@@H](CC(C)C)C(=O)O ({Butanoyl(2-Et)}-[Tle]D(OEt)DL-OH)
4.4	CCC(CC)C(=O)N[C@H](C(=O)N[C@@H](CC(=O)N1CCCC1)C(=O)N[C@@H](CC(=O)O)C(=O)N[C@@H](CC(C)C)C(=O)O)[C@@H](C)O ({Butanoyl(2-Et)}-TD(Pyrrolidide)DL-OH)
3.1	CCC(CC)C(=O)N[C@H](C(=O)N[C@@H](CC(=O)N1CCCC1)C(=O)N[C@@H](CC(=O)O)C(=O)N[C@@H](CC(C)C)C(=O)O)C(C)OCc1ccccc1 (stereo partly drawn) ({Butanoyl(2-Et)}-[Thr(3ξ)](Bn)D(Pyrrolidide)DL-OH)
3	CC[C@H](C)[C@H](NC(=O)CC(C)C)C(=O)N[C@@H](CC(=O)N1CCCC1)C(=O)N[C@@H](CC(=O)O)C(=O)N[C@@H](CC(C)C)C(=O)O (Isovaleryl-ID(Pyrrolidide)DL-OH)
2	CC[C@H](C)[C@H](NC(=O)C(C(C)C)C(C)C)C(=O)N[C@@H](CC(=O)N1CCCC1)C(=O)N[C@@H](CC(=O)O)C(=O)N[C@@H](CC(C)C)C(=O)O (X1-ID(Pyrrolidide)DL-OH)
1.9	CCC(CC)C(=O)N[C@H](C(=O)N[C@@H](CC(=O)N1CCCC1)C(=O)N[C@@H](CC(=O)O)C(=O)N[C@H](CO)CC(C)(C)C)C(C)(C)C
1.5	CC[C@H](C)[C@H](NC(=O)C1CCCCC1)C(=O)N[C@@H](CC(=O)N1CCCC1)C(=O)N[C@@H](CC(=O)O)C(=O)N[C@@H](CC(C)C)C(=O)O (Cyclohexanecarbonyl-ID(Pyrrolidide)DL-OH)
1.5	CCC(CC)C(=O)N[C@H](C(=O)N[C@@H](CC(=O)N1CCCC1)C(=O)N[C@@H](CC(=O)O)C(=O)N[C@@H](CC(C)C)C(=O)O)[C@@H](C)CC ({Butanoyl(2-Et)}-ID(Pyrrolidide)DL-OH)
1.3	CCC(CC)C(=O)N[C@H](C(=O)N[C@@H](CC(=O)C1CCCC1)C(=O)N[C@@H](CC(=O)O)C(=O)N[C@@H](CC(C)C)C(=O)O)C(C)(C)C
1.3	CCC(CC)C(=O)N[C@H](C(=O)N[C@@H](CC(=O)N1CCCCC1)C(=O)N[C@@H](CC(=O)O)C(=O)N[C@@H](CC(C)C)C(=O)O)C(C)(C)C ({Butanoyl(2-Et)}-[Tle]D(Piperidide)DL-OH)
0.6	CCC(CC)C(=O)N[C@H](C(=O)N[C@@H](CC(=O)N1CCCC1)C(=O)N[C@@H](CC(=O)O)C(=O)N[C@@H](CC(C)C)C(=O)O)C(C)(C)C ({Butanoyl(2-Et)}-[Tle]D(Pyrrolidide)DL-OH)
0.18	CCC(CC)C(=O)N[C@H](C(=O)N[C@@H](CC(=O)N1CCCC1)C(=O)N[C@H](C(=O)N[C@@H](CC(C)C)C(=O)O)C(C)(C)C(=O)O)C(C)(C)C ({Butanoyl(2-Et)}-[Tle]D(Pyrrolidide)[Asp(3,3-Me2)]L-OH)

Molecular target: T1, Ribonucleoside-diphosphate reductase large subunit (Homo sapiens, UniProt P23921)
T1 sequence (P23921 whole entry): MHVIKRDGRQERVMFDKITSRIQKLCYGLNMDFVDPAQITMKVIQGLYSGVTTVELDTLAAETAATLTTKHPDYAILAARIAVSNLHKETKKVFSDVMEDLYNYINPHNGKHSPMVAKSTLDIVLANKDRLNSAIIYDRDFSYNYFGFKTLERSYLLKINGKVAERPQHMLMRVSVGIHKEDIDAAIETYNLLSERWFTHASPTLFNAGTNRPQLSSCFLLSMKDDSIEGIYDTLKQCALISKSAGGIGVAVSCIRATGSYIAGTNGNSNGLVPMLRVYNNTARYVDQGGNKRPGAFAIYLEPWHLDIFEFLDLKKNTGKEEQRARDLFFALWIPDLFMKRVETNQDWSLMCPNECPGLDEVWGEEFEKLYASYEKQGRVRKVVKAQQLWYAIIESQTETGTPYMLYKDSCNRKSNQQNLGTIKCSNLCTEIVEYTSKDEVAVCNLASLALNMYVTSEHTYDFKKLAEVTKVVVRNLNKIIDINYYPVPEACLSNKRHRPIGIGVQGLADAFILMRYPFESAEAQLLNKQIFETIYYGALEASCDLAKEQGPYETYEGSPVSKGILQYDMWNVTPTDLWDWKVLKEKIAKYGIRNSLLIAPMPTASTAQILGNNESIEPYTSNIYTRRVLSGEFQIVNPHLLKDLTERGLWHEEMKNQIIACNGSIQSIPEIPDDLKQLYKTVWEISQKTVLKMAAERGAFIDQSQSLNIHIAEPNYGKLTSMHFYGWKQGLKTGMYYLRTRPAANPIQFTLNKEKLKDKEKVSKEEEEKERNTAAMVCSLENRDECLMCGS
Experiment: Tested for inhibition of human ribonucleotide reductase

IC50 [µM]	Compound
> 1000	CCC(CC)C(=O)N[C@H](C(=O)N[C@@H](CC(=O)N1CCCC1)C(=O)N[C@@H](CC(=O)O)C(=O)N[C@@H](CC(C)C)C(=O)O)[C@@H](C)CC ({Butanoyl(2-Et)}-ID(Pyrrolidide)DL-OH)
> 1000	CCC(CC)C(=O)N[C@H](C(=O)N[C@@H](CC(=O)N1CCCC1)C(=O)N[C@@H](CC(=O)O)C(=O)N[C@@H](CC(C)C)C(=O)O)C(C)(C)C ({Butanoyl(2-Et)}-[Tle]D(Pyrrolidide)DL-OH)
